{"source": "ChEMBL document CHEMBL4396965", "data": [{"test_system": "H1N1 subtype", "assay": "(§1) Antiviral activity against Influenza A virus (H1N1) harboring PR8-GLuc infected in human A549 cells assessed as reduction in virus-induced cytopathic effect treated post viral infection for 1 hr by luciferase reporter gene assay", "type": "functional, cell-based", "conditions": "not given", "summary_of_the_method": "(§2)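 A549 cells seeded 40,000/well, incubated overnight 37 °C 5% CO2, then infected with PR8-GLuc (H1N1) at 0.1 MOI for 1 h; unbound virus removed by two acidic (PBS pH 2.2) and three neutral (PBS pH 7.4) washes. Initial screen at one concentration below maximum non-toxic concentration; those reaching 50% inhibition retested in dose response for EC50 and EC90.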", "units": {"EC90": "nM"}, "values": [{"smiles": "O=C(O)[C@H]1C2CCC(CC2)[C@@H]1Nc1nc(-c2c[nH]c3ncc(F)cc23)ncc1F", "note": "[PIMODIVIR]", "EC90": 27}]}, {"test_system": "not listed separately", "assay": "as §1", "type": "functional, cell-based, H1N1 subtype", "conditions": "A549, 1 h", "summary_of_the_method": "as §2", "units": {"EC50": "nM"}, "values": [{"smiles": "Cn1cnc2nc(-c3c[nH]c4ncc(F)cc34)nc(N[C@H]3C4C=CC(CC4)[C@@H]3C(=O)O)c21", "note": "(stereo partly drawn)", "EC50": "> 10000"}, {"smiles": "O=C(O)[C@H]1C2C=CC(CC2)[C@@H]1Nc1nc2cnc(-c3c[nH]c4ncc(F)cc34)nc2s1", "note": "(stereo partly drawn)", "EC50": "> 100000"}, {"smiles": "O=C(O)[C@H]1C2C=CC(CC2)[C@@H]1Nc1nc(-c2n[nH]c3ncc(F)cc23)nc2ccsc12", "note": "(stereo partly drawn)", "EC50": 42}, {"smiles": "Cc1cc2nc(-c3c[nH]c4ncc(F)cc34)nc(N[C@H]3C4C=CC(CC4)[C@@H]3C(=O)O)c2s1", "note": "(stereo partly drawn)", "EC50": 27}, {"smiles": "O=C(O)[C@H]1C2C=CC(CC2)[C@@H]1Nc1cc2nncn2c(-c2c[nH]c3ncc(F)cc23)n1", "note": "(stereo partly drawn)", "EC50": 680}, {"smiles": "O=C(O)[C@H]1C2C=CC(CC2)[C@@H]1Nc1nc(-c2n[nH]c3ncc(F)cc23)nc2sccc12", "note": "(stereo partly drawn)", "EC50": 12}, {"smiles": "O=C(O)[C@H]1C2C=CC(C2)[C@@H]1Nc1nc(-c2c[nH]c3ncc(F)cc23)ncc1F", "note": "(stereo partly drawn)", "EC50": 50}, {"smiles": "O=C(O)[C@H]1C2CCC(CC2)[C@@H]1Nc1nc(-c2c[nH]c3ncc(F)cc23)ncc1F", "note": "[PIMODIVIR]", "EC50": 4}, {"smiles": "O=C(O)[C@H]1C2C=CC(CC2)[C@@H]1Nc1nc(-c2n[nH]c3ncc(F)cc23)ncc1F", "note": "(stereo partly drawn)", "EC50": 16}, {"smiles": "O=C(O)[C@H]1C2C=CC(CC2)[C@@H]1c1nnc2c(F)cnc(-c3c[nH]c4ncc(F)cc34)n12", "note": "(stereo partly drawn)", "EC50": "> 40000"}, {"smiles": "O=C(O)[C@H]1C2CCC(C3CC32)[C@@H]1Nc1nc(-c2c[nH]c3ncc(F)cc23)ncc1F", "note": "(stereo partly drawn)", "EC50": 50}, {"smiles": "O=C(O)[C@H]1C2C=CC(CC2)[C@@H]1Nc1nc(-c2c[nH]c3ncc(F)cc23)ncc1F", "note": "(stereo partly drawn)", "EC50": 7}, {"smiles": "Cn1cnc2c(N[C@H]3C4C=CC(CC4)[C@@H]3C(=O)O)nc(-c3c[nH]c4ncc(F)cc34)nc21", "note": "(stereo partly drawn)", "EC50": 400}, {"smiles": "O=C(O)C12CC3CC(CC(Nc4nc(-c5c[nH]c6ncc(F)cc56)ncc4F)(C3)C1)C2", "EC50": 950}, {"smiles": "Cc1csc2c(N[C@H]3C4C=CC(CC4)[C@@H]3C(=O)O)nc(-c3c[nH]c4ncc(F)cc34)nc12", "note": "(stereo partly drawn)", "EC50": 29}, {"smiles": "O=C(O)[C@H]1C2C=CC(CC2)[C@@H]1Nc1nc(-c2c[nH]c3ncc(F)cc23)nc2ccsc12", "note": "(stereo partly drawn)", "EC50": 17}, {"smiles": "O=C(O)[C@H]1C2C=CC(CC2)[C@@H]1Nc1nc(-c2c[nH]c3ncc(F)cc23)nc2sccc12", "note": "(stereo partly drawn)", "EC50": 6.5}]}]}
